Assay outcomes as filed in PubChem BioAssay.
IDE act – IDE (human) activation, cell-based; P14735; HEK cells, FAbeta-B cleavage, fluorescence polarization; 0% vehicle, 100% cell-free pure enzyme wells; activation, % at 5.96 µM; actives 0.073% (n = 340,000); AID 493087;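 active = activation above the mean of all tested compounds plus 3 SD, set per screening campaign, cut at about 17% in these data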
proCasp3 act – activates human procaspase-3; actives 0.11% (n = 330,000); P42574; activation, % at 8.5 µM; recombinant procaspase-3 D3A, Ac-DEVD-pNA absorbance 405 nm;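 active = activation above the mean of all tested compounds plus 3 SD, cut at about 21% in these data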;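 note: 0% = DMSO alone and 100% = DMSO wells spiked with extra 5 µM PC-3 D3A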
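System: Procaspase-3 D3A mutant. Medium: Zinc-free 300 mM NaCl, 50 mM HEPES, 0.01% Triton X-100. Schedule: 1 h preincubation plus 2 h reaction at 25 °C. Measured by: 405 nm absorbance of p-nitroaniline, reads at 0 and 120 min. Read-out: percent activation relative to control range.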
procasp7 counter – counter-screen for procaspase-3 activators: activators of human procaspase-7; P55210; recombinant procaspase-7, Ac-DEVD-pNA absorbance 405 nm; D23A/D198A/D206A triple mutant, cannot self-cleave; scale: DMSO 0, 5 µM enzyme 100; activation, % at 8.5 µM; actives 0.093% (n = 330,000); AID 463210;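 active = percent activation above the screen-wide mean plus 3 SD, cut at about 25% in these data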
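Assay system: Uncleavable procaspase-7 mutant enzyme | Input: 2 µM procaspase-7 mutant as dispensed | Timing: 1 h compound preincubation, 2 h substrate cleavage, 25 °C | Repeats: One well per compound | Control set: DMSO wells as 0%, DMSO with 5 µM added PC-7 as 100% | Technique: Epi-absorbance of released pNA at 405 nm, two timepoints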
IDE inh – inhibits human insulin-degrading enzyme in HEK cells. P14735. actives 0.41% (n = 320,000). FAbetaB cleavage, fluorescence polarization. inhibition, % at 5.59 µM;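 active = percent inhibition above the average of all tested compounds plus 3 SD, set per screening campaign, cut at about 16% in these data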;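 note: IDE supplied by intact live HEK cells; FP after avidin binding of uncleaved biotin substrate so inhibition keeps polarization high; 0% = DMSO wells and 100% = 60 µM reference IDE inhibitor Ii1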
UBC13 inh – human UBC13 polyubiquitination inhibition. P61088. UBC13 polyubiquitin chain formation, TR-FRET. inhibition, % at 20 µM. actives 0.47% (n = 330,000). AID 485273; in the data active = inhibition above about 45%, passing the limit was not always enough
Target sequence (P61088 whole entry, looked up): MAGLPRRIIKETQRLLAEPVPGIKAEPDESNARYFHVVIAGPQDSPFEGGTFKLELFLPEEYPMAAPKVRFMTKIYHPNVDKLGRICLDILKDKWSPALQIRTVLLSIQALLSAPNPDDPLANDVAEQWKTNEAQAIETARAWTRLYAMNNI
PHOSPHO1 inh – blocks human PHOSPHO1 phosphatase activity | Q8TCT1 | recombinant PHOSPHO1, absorbance phosphatase assay | inhibition, % at 13.3 µM | actives 1.1% (n = 290,000) | AID 1565; in the data active = inhibition above about 60%
Target sequence (Q8TCT1 whole entry, looked up): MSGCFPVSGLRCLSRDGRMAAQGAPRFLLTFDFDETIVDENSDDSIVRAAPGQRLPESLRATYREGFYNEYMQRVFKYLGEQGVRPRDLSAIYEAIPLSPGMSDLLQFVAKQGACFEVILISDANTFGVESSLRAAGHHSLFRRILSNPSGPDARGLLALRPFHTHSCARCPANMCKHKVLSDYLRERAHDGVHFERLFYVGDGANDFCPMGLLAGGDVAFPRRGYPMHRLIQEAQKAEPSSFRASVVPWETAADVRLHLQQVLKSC
Starred values were filed as active, the others as inactive. Shown are actives, neighbours in structure and some others; about 1.9% of the full set was active somewhere.

Cc1cccc(C(=O)Nc2sc3c(c2C(=O)O)CCC3)c1 was read as IDE act -0.2, proCasp3 act 0.8, procasp7 counter -10.8, IDE inh -6.6, UBC13 inh 21.4 and PHOSPHO1 inh 28.1.
O=C(NCC(=O)N1CCN(C/C=C/c2ccccc2)CC1)c1ccc(OC(F)F)cc1 was read as IDE act 0.4, proCasp3 act -5.3, procasp7 counter 3.9, IDE inh 0.9 and UBC13 inh 6.7.
Screening COc1ccc(C(=O)NNC(=O)Cc2ccc(-c3ccccc3)cc2)cc1OC returned IDE act -1.4, proCasp3 act -1.6, procasp7 counter 5.6, IDE inh 0.8, UBC13 inh -0.3 and PHOSPHO1 inh 15.0.
`CCc1ccc2c(c1)c1nc(C)sc1n2CC` gave IDE act -6.2, proCasp3 act -4.8, procasp7 counter 1.1, IDE inh 6.7, UBC13 inh 5.4 and PHOSPHO1 inh 91.5*.
Screening CCSc1ccc([C@@H]2[C@H]3C(=O)N(CC)C(=O)[C@H]3[C@]3(C(=O)OC)CCCCN23)cc1OC returned IDE act 3.9, proCasp3 act -3.4, procasp7 counter 0.1, IDE inh 1.8 and UBC13 inh 2.8.
`COc1ccc([C@H]2CC(=O)C=C(c3cccc(C(C)C)c3)C2)cc1OC` gave IDE act 0.2, proCasp3 act 9.7, procasp7 counter 12.2, IDE inh 4.3 and UBC13 inh 8.0.
Screening CCN(CC(=O)Nc1ccc(NC(C)=O)cc1)C(=O)CCCOc1ccc(C(C)(C)C)cc1 returned IDE act -1.8, proCasp3 act -11.2, procasp7 counter -4.3, IDE inh 1.2 and UBC13 inh 2.0.
For CC1(C)C=Cc2c(ccc3c2OC[C@H](c2ccc(O)cc2O)C3)O1 the results were IDE act 17.7*, proCasp3 act 1.5, procasp7 counter -9.4, IDE inh -3.8 and UBC13 inh 23.4.
Screening Brc1ccc(-c2cn3c(n2)SCC3)cc1 returned IDE act -1.2, proCasp3 act -7.8, procasp7 counter -2.7, IDE inh 0.8, UBC13 inh 4.4 and PHOSPHO1 inh 32.8.
Screening N#CC1(Nc2ccc(C(=O)O)cc2)CCCC1 returned IDE act -5.2.
Screening Cc1[nH]n(C(C)(C)C)c(=O)c1Sc1ccccc1 returned IDE act 0.9, proCasp3 act -5.9, procasp7 counter -5.2, IDE inh 2.0, UBC13 inh 4.6 and PHOSPHO1 inh 94.5*.
`CSCCCc1cn([C@@H](CO)C(=O)NCCCCCCCCCCC(=O)N2CCNCC2)nn1` gave IDE act -1.7, proCasp3 act 5.3, procasp7 counter 2.2, IDE inh 1.4 and UBC13 inh -4.2.
For COc1ccc(-c2nnc3ccc(SC(C(C)=O)C(C)=O)nn23)cc1OC the results were IDE act -4.8, proCasp3 act 3.0, procasp7 counter -1.9, IDE inh 4.6, UBC13 inh -9.9 and PHOSPHO1 inh 106.0*.
Cc1cccc(-n2cc(CN3CCN(Cc4nccn4C)CC3)c(-c3cccc(F)c3)n2)c1 was read as IDE act 3.6, proCasp3 act 6.8, procasp7 counter 0.5, IDE inh -4.3, UBC13 inh 11.5 and PHOSPHO1 inh 61.1*.
Cc1ccc(CCNC(=O)C2CCC(=O)N(Cc3ccccc3F)C2)o1 (stereo unspecified) was read as IDE act -3.8, proCasp3 act -8.1, procasp7 counter -16.8, IDE inh 1.3, UBC13 inh -3.0 and PHOSPHO1 inh 22.2.
Screening FC(F)(F)c1cc(-c2ccccc2)nc(N2CCOCC2)n1 returned IDE act 5.1, proCasp3 act 1.2, procasp7 counter 3.0, IDE inh 8.2, UBC13 inh 36.3 and PHOSPHO1 inh 74.5*.
For Cc1c(OC(=O)c2ccc([N+](=O)[O-])cc2)c2c(c[n+]1C)COC(C)(C)OC2 the results were IDE act 6.2, proCasp3 act 3.4, procasp7 counter -9.2, IDE inh 1.1, UBC13 inh -5.9 and PHOSPHO1 inh 102.6*.
For O=C(NCC(=O)N(c1ccc(F)cc1)C(C(=O)NC1CCCC1)c1cccnc1)c1cccs1 (stereo unspecified) the results were IDE act -1.5, proCasp3 act -1.5, procasp7 counter 4.7, IDE inh 2.4, UBC13 inh 4.6 and PHOSPHO1 inh 45.4.
For O=C1c2cccc3c(O)ccc(c23)C(=O)N1c1ccc(Cl)cc1 the results were IDE act 52.2*, proCasp3 act -13.3, procasp7 counter -3.2, IDE inh -32.2, UBC13 inh -123.2 and PHOSPHO1 inh 27.0.
`CCN(Cc1ccc2c(c1)OCCO2)C(=O)CSc1nc(C)nc2sc(C)c(C)c12` gave IDE act 0.4, proCasp3 act 6.6, procasp7 counter -3.8, IDE inh 4.1 and UBC13 inh 4.5.
Screening COc1cc(/C=C2\SC(=Nc3ccccc3OC)NC2=O)ccc1O returned IDE act -13.4, proCasp3 act 0.9, procasp7 counter -9.6, IDE inh 15.9, UBC13 inh -26.3 and PHOSPHO1 inh 9.2.
For Cc1[nH]c(=O)[nH]c(=O)c1S(=O)(=O)Nc1ccc(F)cc1Cl the results were IDE act 4.2, UBC13 inh 4.8 and PHOSPHO1 inh 39.4.
COc1ccc(OC)c2c1C(=O)c1ccccc1C2=O was read as proCasp3 act 0.5, procasp7 counter -11.8, IDE inh -6.9, UBC13 inh -38.0 and PHOSPHO1 inh 95.1*.
`Cc1ccc(C2C(C#N)=C(N)SC(N)=C2C#N)o1` gave proCasp3 act -22.1, procasp7 counter -19.3, IDE inh 14.0, UBC13 inh -17.2 and PHOSPHO1 inh 101.9*.
COc1ccc(S(N)(=O)=O)cc1C(=O)NCCCN1CCN(c2cccc(Cl)c2)CC1 was read as IDE act -3.5, proCasp3 act -1.9, procasp7 counter 6.7, IDE inh 8.5, UBC13 inh -3.3 and PHOSPHO1 inh 66.1*.
For CC1=C(C#N)c2nc(N)c(C#N)c(C)c2/C1=C\c1ccc(OCC(=O)O)c(Cl)c1 the results were IDE act 0.1, proCasp3 act -4.2, procasp7 counter 2.5, IDE inh -2.8, UBC13 inh 22.0 and PHOSPHO1 inh 71.4*.
CCC(Sc1ccc2nnc(-c3ccc(OC)c(OC)c3)n2n1)C(=O)O (stereo unspecified) was read as IDE act -4.0, proCasp3 act -3.1, procasp7 counter -0.3, IDE inh 1.7, UBC13 inh -6.8 and PHOSPHO1 inh 60.0*.
Clc1ccc(OCc2nnc(SCc3nc4ccccc4[nH]3)n2Cc2ccco2)cc1 was read as IDE act 5.8, proCasp3 act -11.4, procasp7 counter -9.0, IDE inh 1.1, UBC13 inh -0.7 and PHOSPHO1 inh 73.6*.
